Bioassay records (PubChem)
Sampled rows, rich in hits. Any-hit rate of the full collection: about 3.3%.
Granule exo inh = blocks lytic granule exocytosis; TALL-104 LAMP-1 surface exposure, flow cytometry; cells stimulated with thapsigargin and PMA; AID 651702; inhibition, % at 10 µM; 360,000 compounds, 0.66% hits;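 active means inhibition above about 55%, limit read from the data; inconclusive means no clear call, values can overlap the other calls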
ATG4B inh = inhibitors of human ATG4B cysteine protease. inhibition, % at 8.33 µM. ATG4B cleavage of LC3-PLA2, NBD-HPC fluorescence, 1 h. Q9Y4P1. 340,000 compounds, 0.51% hits; in the data active means inhibition above about 40%
Target sequence (Q9Y4P1 whole entry, looked up): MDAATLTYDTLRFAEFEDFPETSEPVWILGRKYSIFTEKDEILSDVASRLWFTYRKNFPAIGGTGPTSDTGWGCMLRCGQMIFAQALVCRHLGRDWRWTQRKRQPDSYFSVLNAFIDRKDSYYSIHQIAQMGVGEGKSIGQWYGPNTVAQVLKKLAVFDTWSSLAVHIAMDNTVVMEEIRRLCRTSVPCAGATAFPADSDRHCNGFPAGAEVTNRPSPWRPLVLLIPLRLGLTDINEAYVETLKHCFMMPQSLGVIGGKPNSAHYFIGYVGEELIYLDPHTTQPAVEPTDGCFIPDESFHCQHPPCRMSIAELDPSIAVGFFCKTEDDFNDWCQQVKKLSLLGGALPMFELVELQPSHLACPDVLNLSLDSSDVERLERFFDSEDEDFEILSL
Myeloid diff MLP = promotes myeloid progenitor differentiation; ER-HoxA9 myeloid progenitors, lysozyme-GFP differentiation, flow cytometry; calls only at 10 µM; 360,000 compounds, 1% hits;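 active means normalized GFP-positive differentiation at or above the plate's own cutoff, the solvent-only control mean plus 3 SD; inconclusive means no clear call, values can overlap the other calls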;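 further: cells exposed to compound for four days before flow analysis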
NRP1-CendR mod = alters CendR peptide binding to human NRP-1; O14786; AID 602438; FAM-RPARPAR peptide binding to NRP-1, fluorescence polarization; inhibition, % at 25 µM; 360,000 compounds, 0.85% hits;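 active means inhibition or corrected inhibition above about 18%, plus a signal ratio from 0.5 to 1.5, limit read from the data, passing the limit was not always enough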
Arrestin-AP2 inh = inhibitors of human beta-arrestin and AP2 interaction; FITC-arrestin peptide / GST-AP2 beads, flow cytometry; AP2 beta2 appendage carries R879A mutation; inhibition, % at 10 µM; 340,000 compounds, 0.31% hits; AID 504490;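 active means inhibition above a set limit, near 3 SD of compounds lacking own fluorescence, cut at about 54% in these data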;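 further: plate controls were DMSO wells for no effect and 5 µM unlabelled arrestin peptide for full effect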
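Measured by: flow cytometry, FL1 (488/535 nm); Material: AP2 appendage R879A on GSH beads; Evaluation: percent response; Timing: pre-incubation 12 min, peptide binding 1 h, room temperature; Also added: 50 nM FITC-arrestin peptide; Medium: PBS with 0.05% Tween 20 and 0.1% BSA.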
ABCB6 inh 2 = blocks the human ABCB6 transporter. K562-ABCB6 porphyrin accumulation, flow cytometry, 1 h; stronger effect = lower value. fluorescence ratio to DMSO, % at 10 µM. 360,000 compounds, 0.19% hits;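 active means fluorescence ratio to DMSO below 75%, the collection mean minus 3 SD; inconclusive means too few cells collected in the well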;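 further: signal is porphyrin accumulated inside mitochondria; 100% equals median channel fluorescence of DMSO control wells; lower ratio means ABCB6 inhibition with less porphyrin fluorescence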
An asterisk follows results filed as active; i = inactive; ? = inconclusive; / = no result shown; + = active, no number.

SMILES	Granule exo inh	ATG4B inh	Myeloid diff MLP	NRP1-CendR mod	Arrestin-AP2 inh	ABCB6 inh 2
COc1ccc(Br)cc1CNC(=O)CCCc1cn(C)c2ccccc12	-1	32	+	-8	11	97
COc1ccc(C(C)=O)cc1CSc1nnc(-c2ccncc2)n1C	4	-6	i	9	8	101
Cc1ccc(C(CC(=O)O)Nc2nc(N3CCOCC3)nc(N3CCOCC3)n2)cc1 (stereo unspecified)	0	1	i	6	5	99
COc1ccc(C2CC(O)(c3ccccc3)Oc3cc(OC)ccc32)cc1 (stereo unspecified)	-4	-3	i	26*	31	94
c1ccc2c(c1)Cn1nnnc1-2	-1	-2	i	-3	17	96
C[C@H](CO)N1C[C@H](C)[C@@H](CN(C)C(=O)NC2CCCCC2)Oc2ccc(NS(=O)(=O)c3ccc(F)cc3)cc2C1=O	-2	-3	i	-8	1	99
Cc1cc(C)nc(SC2=CS(=O)(=O)c3ccccc32)n1	-2	-7	+	-1	-6	99
CN1CCN(C2=C(Cl)C(=O)N(c3ccc(Cl)cc3)C2=O)CC1	0	1	i	-27	30	102
CC12CCC(O)CC1=CCC1C2CCC2(C)C3=NN=CC3CC12 (stereo unspecified)	-3	-13	i	-11	17	100
CCOC(=O)C1(C)CCN1C(=O)c1cc2ccccc2s1 (stereo unspecified)	-3	/	i	8	/	91
S=c1nc(COc2ccccc2)[nH]c2ccccc12	-11	-3	+	-4	6	202
O=C(O)/C=C/C(=O)N1CCN(C(c2ccccc2)c2ccccc2)CC1	2	-8	i	-2	-2	97
COc1ccccc1CNCC(O)(c1ccc(Cl)cc1)c1ccc(Cl)cc1	3	-9	+	7	4	99
CC1=CC(=C(C#N)c2nc3ccccc3s2)C=C(C)N1c1ccc(F)cc1	-1	24	i	-17	4	114
O=S(=O)(c1cccc2ccccc12)N1CCSC1	-1	-2	i	30*	26	99
CCOc1ccc(C(=O)O[C@H]2[C@H](Cc3ccccc3)NS(=O)(=O)[C@H]3C[C@@H]4C=C[C@]23O4)cc1	-1	-3	+	1	18	104
CC(OC(=O)c1nn(C)c(=O)c2ccccc12)C(=O)Nc1ccc(S(N)(=O)=O)cc1 (stereo unspecified)	2	4	+	-7	-13	102
O=C1C(Br)=Cc2cccc3cccc1c23	37	-5	i	27*	34	111
CCCOP(=O)(c1ccc(N(C)C)cc1)C(O)c1ccc(N(C)C)cc1 (stereo unspecified)	-5	-3	i	4	13	99
COc1ccc(C(=O)NCC(=O)N2CCN(C(=O)c3ccco3)CC2)cc1[N+](=O)[O-]	2	7	i	-14	-2	105
Cc1ccc(-c2nsc(SCC(=O)NCC3CCCO3)n2)cc1 (stereo unspecified)	0	-1	i	-10	-6	84
Nc1nc(N2CCN(c3ccccn3)CC2)nc2ccccc12	35	-1	i	14	-9	98
COc1ccc(-c2c(-c3ccccc3OC)oc3ccccc23)cn1	-6	20	i	27*	-4	93
COc1ccc(NC(=O)N2CCN(c3nc(-c4cccc(OC)c4)cs3)CC2)cc1	0	-7	+	-15	-8	104
Cc1cc2cc(CNC(=O)Nc3ccc(Cl)c(Cl)c3)ccc2n1C	-2	-8	i	19*	-4	121
SMILES	Granule exo inh	ATG4B inh	Myeloid diff MLP	NRP1-CendR mod	Arrestin-AP2 inh	ABCB6 inh 2
O=C(CSC1=NC2(CCCCC2)N=C1c1ccccc1)Nc1ccc2c(c1)OCCO2	26	1	+	-16	4	97
CCc1ccnc(NC(=O)NS(=O)(=O)c2ccc(C)cc2)c1	-2	-7	i	6	24	102
O=[N+]([O-])c1cnc(Sc2ccncn2)s1	61*	-5	?	11	28	103
N=c1n(Cc2ccccc2)c2ccccc2n1CC(O)c1ccco1 (stereo unspecified)	-4	9	+	-110	14	133
COCCN1C=C2C(=O)C(C)(OC(=O)CCC(=O)OC)C(=O)C=C2C=C1C1CC1 (stereo unspecified)	-1	-1	i	29*	5	98
CC[n+]1c(/C=C/N(C)c2ccccc2)n(-c2ccccc2)c2ccc(-c3nc4ccccc4s3)cc21	64*	0	?	-39	-13	108
O=C1c2ccccc2N2C(=O)c3ccccc3C2N1Cc1ccccc1 (stereo unspecified)	-5	25	i	-4	-11	99
CCC(C)(C)c1ccc(Oc2cccc(C(=O)O)c2)cc1	7	25	i	10	1	99
O=S1(=O)CC2NC(=S)N(c3cccc(Br)c3)C2C1 (stereo unspecified)	4	-1	i	2	4	100
COc1ccc(S(=O)(=O)Nc2c(O)c3ccccc3oc2=O)cc1	7	-7	+	-6	29	84
O=C(COc1cccc2ccccc12)NNC(=O)CSCCO	6	6	i	9	6	99
Cc1ccc(C(=O)OCC(=O)NCCc2ccccc2)cc1C	-2	3	i	-10	-10	94
Cn1ccnc1SCC(=O)Nc1ccc(Cl)cn1	0	-8	i	18*	6	95
COc1ccc(N(CC(=O)NCc2ccco2)S(=O)(=O)c2ccccc2)cc1	-8	13	i	9	-5	102
CC1=C/C(=C\C=C(C#N)C#N)N(C)c2ccccc21	-4	1	+	-121	3	127
COc1ccc(/C(N)=N/OC(=O)c2cccc([N+](=O)[O-])c2C)cc1OC	3	-3	i	-1	4	93
COc1ccc(F)cc1C1=CC(=O)C[C@H](c2ccc3c(c2)OCO3)C1	19	-11	+	25*	17	101
Cc1cccc2cc(C#N)c(SCc3nnc(-c4ccccc4[N+](=O)[O-])o3)nc12	-4	6	i	32*	5	99
O=[N+]([O-])c1ccccc1-c1ccc(C(=S)N2CCCCC2)o1	65*	-1	i	8	21	101
O=C(NCCc1ccc(Cl)cc1)c1ccc2c(c1)OCCO2	7	2	i	7	3	95
